Blank lines part the entries; values can stand above or below the molecule they belong to. Calls of active or inactive are those of the source. No cut-off for these calls is given here.
How the values were obtained:
NCI-H1975 [1] = experiment: Antiproliferative activity against human NCI-H1975 cells at 5 uM after 72 hrs by MTT assay; assay type: functional, cell-based
Summary of the method: (§1)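 Single-concentration screen at 5 μM. Cells seeded at 3000 per well, cultured overnight, treated 72 h. MTT (5 mg/mL stock) added for 4 h, formazan dissolved in DMSO, absorbance at 490 nm. Growth inhibition rate = [1 − A treated/A control]×100%.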

A549 [2] = experiment: Antiproliferative activity against human A549 cells at 5 uM after 72 hrs by MTT assay; assay type: functional, cell-based; summary of the method: as §1
NCI-H460 [3] = experiment: Antiproliferative activity against human NCI-H460 cells at 5 uM after 72 hrs by MTT assay; assay type: functional, cell-based; summary of the method: as §1
[4] = (§2) Acute toxicity in BALB/c mouse assessed as mortality at 500 mg/kg, ip administered as single dose on day 1 measured during 14 days; assay type: organism-based; conditions: BALB/c, in vivo
Summary of the method: (§3)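 Male wild-type BALB/c mice (26-33 g), randomised into groups of n=6 (vehicle, reference agent, test). Single intraperitoneal injection at 500 mg/kg on the first day only. Housed on a 12 h light-dark cycle at 25 °C with free water and diet. Deaths recorded over 14 days, then all animals euthanised.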

NCI-H460 [5] = experiment: Antiproliferative activity against human NCI-H460 cells after 72 hrs by MTT assay; assay type: functional, cell-based; conditions: NCI-H460, 72 h
Summary of the method: (§4)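 Cells seeded at 3000 per well, cultured overnight, then exposed to compounds for 72 h at 37 °C, 5% CO2. MTT (5 mg/mL stock) added for 4 h, formazan dissolved in DMSO, absorbance read at 490 nm. Inhibition calculated as [1 − A treated/A control]×100%, and IC50 derived from the inhibition data. Mean ± SEM of three independent experiments.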

NCI-H460 [6] = experiment: Antiproliferative activity against human NCI-H460 cells at 5 uM after 12 to 72 hrs by MTT assay; assay type: functional, cell-based; conditions: TDE = time-dependent effect
Summary of the method: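 Time course at 5 μM, with exposures of 12, 24, 48 and 72 h. Cells seeded at 3000 per well after overnight attachment. Viability read by MTT (5 mg/mL stock, 4 h), formazan dissolved in DMSO, absorbance at 490 nm.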

A549 [7] = experiment: Antiproliferative activity against human A549 cells after 72 hrs by MTT assay; assay type: functional, cell-based; conditions: A549, 72 h; summary of the method: as §4
NCI-H460 [8] = experiment: Inhibition of colony formation in human NCI-H460 cells after 12 hrs by crystal violet staining-based assay; assay type: functional, cell-based
Summary of the method: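 Cells seeded at 1000 per well and grown overnight. Exposed to compounds at 1.25, 2.5 and 5 μM for 12 h, then switched to normal medium for about 8 days. Colonies stained with crystal violet and photographed.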

NCI-H1975 [9] = experiment: Antiproliferative activity against human NCI-H1975 cells after 72 hrs by MTT assay; assay type: functional, cell-based; conditions: NCI-H1975, 72 h; summary of the method: as §4
NCI-H460 [10] = experiment: Induction of pyroptosis in human NCI-H460 cells at 20 uM assessed as loss of osmotic potential at 20 uM after 19 to 24 hrs by bright field microscopic analysis; assay type: functional, cell-based
Summary of the method: (§5)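 Cells plated at 300,000/well 24 h before stimulation, then exposed to compound at 20 μM for 19 and 24 h. Cisplatin (20 μg/mL, 24 h) run alongside, with DMSO-treated cells as control. Morphology recorded by static bright-field microscopy.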

NCI-H460 [11] = experiment: Inhibition of colony formation in human NCI-H460 cells preincubated with 5 mM NAC for 1 hr followed by compound addition at 5 uM after 12 hrs by crystal violet staining-based assay; assay type: functional, cell-based
Summary of the method: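 Cells pre-incubated with 5 mM NAC for 1 h, then exposed to compound at 5 μM for 12 h. Medium replaced with fresh medium and colonies grown about 8 days. Colonies stained with crystal violet and imaged.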

NCI-H460 [12] = experiment: Induction of intracellular ROS accumulation in human NCI-H460 cells at 10 uM after 3 to 24 hrs by DCFH-DA staining-based flow cytometric analysis; assay type: functional, cell-based
Summary of the method: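 Cells plated at 300,000/well for 24 h, then treated at 10 μM for 3, 6, 12 and 24 h. Switched to serum-free medium and loaded with DCFH-DA (10 μM) for 30 min at 37 °C in the dark. Cells collected and analysed by flow cytometry.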

NCI-H460 [13] = experiment: Induction of pyroptosis in human NCI-H460 cells assessed as reduction in pro-caspase-3 protein expression at 5 uM by Western blot analysis; assay type: functional, cell-based; conditions: TDE = time-dependent effect
NCI-H460 [14] = experiment: Induction of pyroptosis in human NCI-H460 cells assessed as cytoplasmic swelling at 20 uM after 19 to 24 hrs by bright field microscopic analysis; assay type: functional, cell-based; summary of the method: as §5
Mus musculus = experiment: as §2; assay type: organism-based; conditions: in vivo, 336 h; summary of the method: as §3
NCI-H460 [15] = experiment: Antiproliferative activity against human NCI-H460 cells assessed as reduction in cell viability preincubated with 5 mM NAC for 1 hr followed by compound addition at 5 uM after 48 hrs by MTT assay; assay type: functional, cell-based
Summary of the method: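 Cells pre-incubated with 5 mM NAC for 1 h, then exposed to compound at 5 μM for 48 h. Viability read by MTT at 490 nm after formazan solubilisation in DMSO. Groups compared against compound-only and NAC-only treatments.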

NCI-H460 [16] = experiment: Induction of intracellular ROS accumulation in human NCI-H460 cells pre-treated with 5 mM NAC for 1 hr followed by compound addition at 10 uM for 3 hrs by DCFH-DA staining-based flow cytometric analysis; assay type: functional, cell-based
Summary of the method: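 Cells plated at 300,000/well for 24 h, pretreated with 5 mM NAC for 1 h, then given compound at 10 μM for 3 h. Loaded with DCFH-DA (10 μM) for 30 min at 37 °C in the dark in serum-free medium. Read by flow cytometry.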

NCI-H460 [17] = experiment: Induction of pyroptosis in human NCI-H460 cells pretreated with 20 mM NAC for 4 hrs followed by compound addition assessed as at 20 uM after 24 hrs by bright field microscopic analysis; assay type: functional, cell-based
Summary of the method: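 Cells plated at 300,000/well, pretreated with NAC (20 mM) for 4 h, then given compound at 20 μM for 24 h. Pyroptotic morphology recorded by bright-field microscopic imaging, with DMSO-treated cells as control.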

NCI-H460 [18] = experiment: Induction of pyroptosis in human NCI-H460 cells assessed as release of cellular content at 20 uM after 19 to 24 hrs by bright field microscopic analysis; assay type: functional, cell-based; summary of the method: as §5

Compound: C=CC(=O)Nc1ccc(C(=O)/C=C/c2ccc(OC)c(OC)c2)cc1
Activity (NCI-H1975 [1]): Active
Activity (A549 [2]): inactive
Activity (NCI-H460 [3]): Active

Compound: C=CC(=O)Nc1ccc(C(=O)/C=C/c2ccc(Cl)c(Cl)c2)cc1
Activity (NCI-H1975 [1]): Active
Activity (A549 [2]): inactive
Activity (NCI-H460 [3]): Active

Compound: C=CC(=O)Nc1ccc(C(=O)/C=C/c2ccc(Cl)cc2Cl)cc1
Activity (NCI-H1975 [1]): Active
Activity (NCI-H460 [3]): Active

Compound: C=CC(=O)Nc1ccc(C(=O)/C=C/c2ccccc2)cc1
Activity (NCI-H1975 [1]): Active
Activity (NCI-H460 [3]): Active

Compound: O=C1/C(=C/c2ccccc2F)CNC/C1=C\c1ccccc1F
mortality at 336 h [4]: 33.3%

Compound: C=CC(=O)Nc1ccc(C(=O)/C=C/c2ccc(F)c(F)c2)cc1
Activity (NCI-H1975 [1]): Active
Activity (A549 [2]): inactive
Activity (NCI-H460 [3]): Active

IC50 (NCI-H460 [5]): 2.2 µM
IC50 (A549 [7]): 4.4 µM
IC50 (NCI-H1975 [9]): 5.2 µM
Compound: C=CC(=O)Nc1ccc(C(=O)/C=C/c2ccccc2Br)cc1
Activity (NCI-H1975 [1]): Active
Activity (NCI-H460 [6]): Tde
inhibition (NCI-H460 [8]): Dose-dependent effect
Activity (NCI-H460 [3]): Active

Compound: C=CC(=O)Nc1ccc(C(C)=O)cc1
Activity (NCI-H1975 [1]): Active
Activity (A549 [2]): Active
Activity (NCI-H460 [3]): Active

Compound: Nc1ccc(C(=O)/C=C/c2ccccc2Cl)cc1
Activity (NCI-H1975 [1]): Active
Activity (A549 [2]): Active
Activity (NCI-H460 [3]): Active

Compound: C=CC(=O)Nc1ccc(C(=O)/C=C/c2cccc(F)c2)cc1
Activity (NCI-H1975 [1]): Active
Activity (NCI-H460 [3]): Active

Compound: C=CC(=O)Nc1ccc(C(=O)/C=C/c2cccc(Cl)c2Cl)cc1
Activity (NCI-H1975 [1]): Active
Activity (NCI-H460 [3]): Active

Compound: C=CC(=O)Nc1ccc(C(=O)/C=C/c2ccccc2F)cc1
Activity (NCI-H1975 [1]): Active
Activity (NCI-H460 [3]): Active

Compound: C=CC(=O)Nc1ccc(C(=O)/C=C/c2c(F)cccc2F)cc1
Activity (NCI-H1975 [1]): Active
Activity (NCI-H460 [3]): Active

Compound: C=CC(=O)Nc1ccc(C(=O)/C=C/c2cc(OC)ccc2F)cc1
Activity (NCI-H1975 [1]): Active
Activity (NCI-H460 [3]): Active

Compound: C=CC(=O)Nc1ccc(C(=O)/C=C/c2cc(OC)ccc2OC)cc1
Activity (NCI-H1975 [1]): Active
Activity (NCI-H460 [3]): Active

Compound: C=CC(=O)Nc1ccc(C(=O)/C=C/c2ccccc2Cl)cc1
Activity (NCI-H460 [10]): Active
inhibition (NCI-H460 [11]): inactive
Activity (NCI-H460 [12]): Active
Activity (NCI-H460 [13]): Tde
IC50 (NCI-H460 [5]): 2.3 µM
Activity (NCI-H1975 [1]): Active
Activity (NCI-H460 [6]): Tde
IC50 (A549 [7]): 3.2 µM
Activity (NCI-H460 [14]): Active
inhibition (NCI-H460 [8]): Dose-dependent effect
Activity (Mus musculus): Non-Toxic
Activity (A549 [2]): Active
Activity (NCI-H460 [15]): inactive
Activity (NCI-H460 [16]): inactive
Activity (NCI-H460 [3]): Active
IC50 (NCI-H1975 [9]): 5.7 µM
Activity (NCI-H460 [17]): inactive
Activity (NCI-H460 [18]): Active

IC50 (NCI-H460 [5]): 7.5 µM
IC50 (A549 [7]): 11.9 µM
IC50 (NCI-H1975 [9]): 13 µM
Compound: COc1cc(O)c(CC=C(C)C)c(O)c1C(=O)/C=C/c1ccc(O)cc1 [XANTHOHUMOL]

Compound: C=CC(=O)Nc1ccc(C(=O)/C=C/c2ccc(OC)cc2)cc1
Activity (NCI-H1975 [1]): Active
Activity (A549 [2]): inactive
Activity (NCI-H460 [3]): Active

Compound: C=CC(=O)Nc1ccc(C(=O)/C=C/c2cccc(OC)c2OC)cc1
Activity (NCI-H1975 [1]): Active
Activity (NCI-H460 [3]): Active

Compound: C=CC(=O)Nc1ccc(C(=O)/C=C/c2ccc(N(C)C)cc2)cc1
Activity (NCI-H1975 [1]): Active
Activity (A549 [2]): inactive
Activity (NCI-H460 [3]): Active

IC50 (NCI-H460 [5]): 2 µM
IC50 (A549 [7]): 4 µM
IC50 (NCI-H1975 [9]): 5.4 µM
Compound: C=CC(=O)Nc1ccc(C(=O)/C=C/c2cc(OC)c(OC)c(OC)c2)cc1
Activity (NCI-H1975 [1]): Active
Activity (NCI-H460 [6]): Tde
inhibition (NCI-H460 [8]): Dose-dependent effect
Activity (NCI-H460 [3]): Active

Compound: C=CC(=O)Nc1ccc(C(=O)/C=C/c2ccccc2C(F)(F)F)cc1
Activity (NCI-H1975 [1]): Active
Activity (A549 [2]): Active
Activity (NCI-H460 [3]): Active

Compound: C=CC(=O)Nc1ccc(C(=O)/C=C/c2ccc(Cl)cc2)cc1
Activity (NCI-H1975 [1]): Active
Activity (A549 [2]): inactive
Activity (NCI-H460 [3]): Active

Reference: ChEMBL document CHEMBL4261590, “Design, synthesis, and evaluation of chalcone analogues incorporate α,β-Unsaturated ketone functionality as anti-lung cancer agents via evoking ROS to induce pyroptosis” (Eur J Med Chem, 2018)
